The source of these data is ChEMBL document CHEMBL1255444, “In vitro antibacterial activities of JNJ-Q2, a new broad-spectrum fluoroquinolone” (Antimicrob Agents Chemother, 2010).

Structures are written as SMILES. Values after ≈ are worked out from the molar mass of the structure shown. Active and inactive are the calls of the source. The calls are words filed in the database; no cut-off is given here. Bounds are passed on as bounds.

In test [1] the test system is Staphylococcus aureus. The test is described as follows: Antibacterial activity against methicillin-resistant Staphylococcus aureus isolate OC8525 harboring wild type quinolone resistance-determining region assessed as >= 4 fold increase in bactericidal activity by broth microdilution method in presence of 20 ug/ml reserpine. The format is functional, organism-based. (In broth dilution the organism is exposed to a series of concentrations in liquid medium.)

Test [2] relates to Staphylococcus aureus. Kind of test: Antibacterial activity against methicillin-resistant Staphylococcus aureus isolate OC11696 assessed as >= 4 fold increase in bactericidal activity by broth microdilution method in presence of 20 ug/ml reserpine. The format is functional, organism-based.
Test [3] concerns Staphylococcus aureus. The test is described as follows: Antibacterial activity against methicillin-resistant Staphylococcus aureus isolate OC4222 harboring gyrA S84L and parC S80F mutant gene assessed as >= 4 fold increase in bactericidal activity by broth microdilution method in presence of 20 ug/ml reserpine. The format is functional, organism-based.
The subject of test [4] is Staphylococcus aureus. Kind of test: Antibacterial activity against methicillin-resistant Staphylococcus aureus isolate OC11521 harboring gyrA S84L/S85P, parC E84G mutant gene assessed as >= 4 fold increase in bactericidal activity by broth microdilution method in presence of 20 ug/ml reserpine. The format is functional, organism-based.
For test [5], the system named is Staphylococcus aureus. The test is described as follows: Antibacterial activity against methicillin-resistant Staphylococcus aureus isolate OC8530 harboring gyrA S84L and parC I143V mutant gene assessed as >= 4 fold increase in bactericidal activity by broth microdilution method in presence of 20 ug/ml reserpine. The format is functional, organism-based.
For test [6], the system named is Staphylococcus aureus. Kind of test: Antibacterial activity against methicillin-resistant Staphylococcus aureus isolate OC17042 harboring gyrA S84L/G106D, parC S80F and parE D732N mutant gene assessed as >= 4 fold increase in bactericidal activity by broth microdilution method in presence of 20 ug/ml reserpine. The format is functional, organism-based.
For test [7], the system named is Staphylococcus aureus. Kind of test: Antibacterial activity against methicillin-resistant Staphylococcus aureus isolate OC12501 assessed as >= 4 fold increase in bactericidal activity by broth microdilution method in presence of 20 ug/ml reserpine. The format is functional, organism-based.
The next test relates to Streptococcus pyogenes. The test is described as follows: Antibacterial activity against Streptococcus pyogenes by broth microdilution method. The format is functional. An outline of the steps:
(§1)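 MICs by CLSI M07-A7 broth microdilution in cation-adjusted Mueller-Hinton medium. For S. pneumoniae the medium was supplemented with 5% lysed horse blood. CLSI quality control strains were run alongside as appropriate.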

In test [8] the test system is Staphylococcus aureus. Kind of test: Antibacterial activity against methicillin-resistant Staphylococcus aureus isolate OC15425 harboring gyrA S84L and parC S80F mutant gene by agar dilution method. The format is functional. The method, boiled down: (§2)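 MICs for the resistance-selection studies were determined by CLSI agar dilution on Mueller-Hinton medium. For S. pneumoniae the medium was supplemented with 5% lysed horse blood. For MRSA fluctuation-assay strains an arithmetic agar dilution scheme was used for a more precise MIC.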
On the technique in general: In agar dilution the substance is mixed into plates at graded concentrations.

The test system of another test is Providencia stuartii. The test is described as follows: Antibacterial activity against Providencia stuartii by broth microdilution method. The format is functional. An outline of the steps:
as §1

The subject of a further test is Serratia marcescens. Kind of test: Antibacterial activity against Serratia marcescens by broth microdilution method. The format is functional. An outline of the steps: as §1
The subject of test [9] is Staphylococcus aureus. Kind of test: Antibacterial activity against methicillin-resistant Staphylococcus aureus isolate OC11150 harboring gyrA S84L and parC S80Y mutant gene by agar dilution method. The format is functional. An outline of the steps: as §2
Another test deals with Enterococcus faecalis. Kind of test: Antibacterial activity against Enterococcus faecalis ATCC 29212 by broth microdilution method. The format is functional. An outline of the steps: as §1
For test [10], the system named is Staphylococcus aureus. Kind of test: Antibacterial activity against Staphylococcus aureus […] by broth microdilution method. The format is functional. The method, boiled down:
(§3)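 CLSI M07-A7 broth microdilution MIC. Medium was cation-adjusted Mueller-Hinton broth. For S. pneumoniae it was Mueller-Hinton supplemented with 5% lysed horse blood. CLSI quality-control strains were included as appropriate.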

Test [11] deals with Staphylococcus aureus. Kind of test: Antibacterial activity against methicillin-, ciprofloxacin-resistant Staphylococcus aureus by broth microdilution method. The format is functional. An outline of the steps: as §3
Test [12] concerns Staphylococcus aureus. Kind of test: Antibacterial activity against methicillin-resistant Staphylococcus aureus by broth microdilution method. The format is functional. An outline of the steps:
as §3

In another test the test system is Haemophilus influenzae. The test is described as follows: Antibacterial activity against Haemophilus influenzae by broth microdilution method. The format is functional. The method, boiled down: as §1
Another test relates to Citrobacter freundii. Kind of test: Antibacterial activity against Citrobacter freundii by broth microdilution method. The format is functional. An outline of the steps: as §1
For test [13], the system named is Streptococcus pneumoniae. The test is described as follows: Antibacterial activity against ciprofloxacin-resistant Streptococcus pneumoniae by broth microdilution method. The format is functional. The method, boiled down: as §3
In a further test the test system is Moraxella catarrhalis. The test is described as follows: Antibacterial activity against Moraxella catarrhalis by broth microdilution method. The format is functional. An outline of the steps: as §1
The test system of another test is Escherichia coli. Kind of test: Antibacterial activity against ciprofloxacin-resistant Escherichia coli by broth microdilution method. The format is functional. The method, boiled down:
as §3

For test [14], the system named is Staphylococcus epidermidis. Kind of test: Antibacterial activity against methicillin-, ciprofloxacin-resistant Staphylococcus epidermidis by broth microdilution method. The format is functional.
The test system of the next test is Klebsiella aerogenes. Kind of test: Antibacterial activity against Enterobacter aerogenes by broth microdilution method. The format is functional. The method, boiled down: as §1
Test [15] concerns Staphylococcus aureus. Kind of test: Antibacterial activity against methicillin-resistant Staphylococcus aureus isolate OC8532 harboring wild type quinolone resistance-determining region by agar dilution method. The format is functional. The method, boiled down: (§4)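 CLSI agar dilution MIC on cation-adjusted Mueller-Hinton medium. These were the MIC values used for the resistance studies, and CLSI quality-control strains were included as appropriate.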

Test [16] relates to Staphylococcus aureus. The test is described as follows: Antibacterial activity against methicillin-resistant Staphylococcus aureus isolate OC8525 harboring wild type quinolone resistance-determining region by agar dilution method. The format is functional. An outline of the steps:
as §4

The nature of test [17]: Antibacterial activity against Streptococcus sp. group C by broth microdilution method. The format is functional. An outline of the steps:
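MICs by broth microdilution following CLSI M07-A7 in cation-adjusted Mueller-Hinton medium, using isolates from the J&JPRD culture collection. CLSI quality control strains were included as appropriate.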

A further test concerns Proteus mirabilis. The test is described as follows: Antibacterial activity against Proteus mirabilis by broth microdilution method. The format is functional. The method, boiled down:
as §1

A further test has as its system Pseudomonas aeruginosa. Kind of test: Antibacterial activity against Pseudomonas aeruginosa ATCC 27853 by broth microdilution method. The format is functional. An outline of the steps: as §1
A further test has as its system Enterococcus faecium. The test is described as follows: Antibacterial activity against Enterococcus faecium by broth microdilution method. The format is functional. The method, boiled down:
as §1

Test [18] concerns Staphylococcus epidermidis. Kind of test: Antibacterial activity against methicillin-resistant Staphylococcus epidermidis by broth microdilution method. The format is functional.
Another test deals with Streptococcus agalactiae. The test is described as follows: Antibacterial activity against Streptococcus agalactiae by broth microdilution method. The format is functional. The method, boiled down:
as §1

Test [19] deals with Staphylococcus epidermidis. Kind of test: Antibacterial activity against methicillin-susceptible Staphylococcus epidermidis by broth microdilution method. The format is functional.
Test [20] concerns Streptococcus pneumoniae. Kind of test: Antibacterial activity against Streptococcus pneumoniae ATCC 49619 by broth microdilution method. The format is functional. An outline of the steps:
as §1

Regarding `CC[n+]1c(-c2ccccc2)c2cc(N)ccc2c2ccc(N)cc21`, the result with Staphylococcus aureus [1], in the test with Staphylococcus aureus [2], with Staphylococcus aureus [3], with Staphylococcus aureus [4], in the test on Staphylococcus aureus [5] and with Staphylococcus aureus [6] was Active. Moreover, in the test on Staphylococcus aureus [7], the outcome was Active.
As to `CCn1cc(C(=O)O)c(=O)c2cc(F)c(N3CCNCC3)cc21`, the result in the test with Staphylococcus aureus [1], with Staphylococcus aureus [2], with Staphylococcus aureus [3], in the test with Staphylococcus aureus [4], in the test on Staphylococcus aureus [5] and with Staphylococcus aureus [6] was Active. Further, the outcome in the test on Staphylococcus aureus [7] was Active.
For the compound `O=C(O)c1cn(C2CC2)c2cc(N3CCNCC3)c(F)cc2c1=O` [CIPROFLOXACIN], the MIC50 with Streptococcus pyogenes is 0.5 µg/mL (≈ 1.51 µM); in the test on Providencia stuartii it was 32 µg/mL (≈ 96.6 µM); with Serratia marcescens, 0.12 µg/mL (≈ 0.362 µM); with Enterococcus faecalis, 1 µg/mL (≈ 3.02 µM); with Staphylococcus aureus [10] it was 16 µg/mL (≈ 48.3 µM); with Staphylococcus aureus [11] it was above 32 µg/mL. The MIC50 in the test with Staphylococcus aureus [12] was 16 µg/mL (≈ 48.3 µM); against Haemophilus influenzae, 0.008 µg/mL (≈ 0.0241 µM); in the test with Citrobacter freundii, 2 µg/mL (≈ 6.04 µM); in the test with Streptococcus pneumoniae [13], 32 µg/mL (≈ 96.6 µM); with Moraxella catarrhalis it was 0.06 µg/mL (≈ 0.181 µM); with Escherichia coli, 64 µg/mL (≈ 193 µM). Also, the MIC50 in test [14] was determined as 64 µg/mL (≈ 193 µM); against Klebsiella aerogenes it was 0.03 µg/mL (≈ 0.0905 µM); in [17] it was 0.25 µg/mL (≈ 0.754 µM); with Proteus mirabilis, 0.03 µg/mL (≈ 0.0905 µM); against Pseudomonas aeruginosa it was 0.25 µg/mL (≈ 0.754 µM); in the test on Enterococcus faecium, 4 µg/mL (≈ 12.1 µM). Moreover, the MIC50 in test [18] was determined as 16 µg/mL (≈ 48.3 µM); against Streptococcus agalactiae, 1 µg/mL (≈ 3.02 µM); in [19], 0.25 µg/mL (≈ 0.754 µM). For the same compound, the MIC90 is 1 µg/mL (≈ 3.02 µM) against Streptococcus pyogenes; 64 µg/mL (≈ 193 µM) against Providencia stuartii; 0.25 µg/mL (≈ 0.754 µM) in the test with Serratia marcescens; above 16 µg/mL against Enterococcus faecalis; above 32 µg/mL against Staphylococcus aureus [10]; 32 µg/mL (≈ 96.6 µM) in the test on Staphylococcus aureus [11]. For the same compound, the MIC90 was above 32 µg/mL with Staphylococcus aureus [12]; 0.015 µg/mL (≈ 0.0453 µM) in the test with Haemophilus influenzae; above 4 µg/mL against Citrobacter freundii; 64 µg/mL (≈ 193 µM) in the test with Streptococcus pneumoniae [13]; 0.06 µg/mL (≈ 0.181 µM) against Moraxella catarrhalis; 256 µg/mL (≈ 773 µM) in the test with Escherichia coli. Further, the MIC90 was 128 µg/mL (≈ 386 µM) in [14]; 0.03 µg/mL (≈ 0.0905 µM) against Klebsiella aerogenes; 1 µg/mL (≈ 3.02 µM) in [17]; 0.06 µg/mL (≈ 0.181 µM) in the test with Proteus mirabilis; 0.5 µg/mL (≈ 1.51 µM) with Pseudomonas aeruginosa; above 16 µg/mL in the test with Enterococcus faecium. The MIC90 in [18] was found to be 64 µg/mL (≈ 193 µM); against Streptococcus agalactiae it was 1 µg/mL (≈ 3.02 µM); in test [19], 0.5 µg/mL (≈ 1.51 µM). For the same compound, the MIC is 12 µg/mL (≈ 36.2 µM) against Staphylococcus aureus [8]; 12 µg/mL (≈ 36.2 µM) in the test on Staphylococcus aureus [9]; 0.008 µg/mL (≈ 0.0241 µM) against Haemophilus influenzae; 0.6 µg/mL (≈ 1.81 µM) against Staphylococcus aureus [15]; 3 µg/mL (≈ 9.05 µM) in the test with Staphylococcus aureus [16].
In the test on Streptococcus pneumoniae [20], `CC[C@H]1OC(=O)[C@H](C)[C@@H](O[C@H]2C[C@@](C)(OC)[C@@H](O)[C@H](C)O2)[C@H](C)[C@@H](O[C@@H]2O[C@H](C)C[C@H](N(C)C)[C@H]2O)[C@](C)(O)C[C@@H](C)C(=O)[C@H](C)[C@@H](O)[C@]1(C)O` [ERYTHROMYCIN] returned an MIC50 of 0.06 µg/mL (≈ 0.0818 µM) and an MIC90 of 16 µg/mL (≈ 21.8 µM).
